Measurements reported in ChEMBL document CHEMBL3627653, “Synthesis and biological evaluation of spiro[cyclopropane-1,3'-indolin]-2'-ones as potential anticancer agents” (Bioorg Med Chem Lett, 2015).
Active and inactive are the calls of the source. The rule behind the calls is not given here.

Legend:
MCF7 [1] = assay: Anticancer activity against human MCF7 cells; assay type: functional
How it was run: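 Human MCF-7 breast cancer cells exposed to compound for 48 h. The IC50 (50% inhibitory concentration) is reported as the average of three individual experiments.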

DU-145 [2] = assay: Induction of cell cycle arrest in human DU145 cells assessed as accumulation at S phase at 3 uM incubated for 48 hrs by propidium iodide staining based flow cytometry (reference value: 1.74%); assay type: functional
DU-145 [3] = assay: Reduction in mitochondrial membrane potential in human DU145 cells at 1.5 uM incubated for 48 hrs by JC1 dye staining based flow cytometry; assay type: functional, cell-based
How it was run: (§1)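 After 48 h exposure at 1.5 or 3 μM, DU-145 cells were stained with JC-1 to track loss of mitochondrial membrane potential (ΔΨm) and read on a FACScan flow cytometer. Untreated control and nocodazole (1.5 μM) were run alongside.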

HT-29 = assay: Anticancer activity against human HT-29 cells assessed as reduction in cell viability incubated for 48 hrs by MTT assay; assay type: functional, cell-based; conditions: HT-29, 48 h
DU-145 [4] = assay: Induction of cell cycle arrest in human DU145 cells assessed as accumulation at G0/G1 phase at 1.5 uM incubated for 48 hrs by propidium iodide staining based flow cytometry (reference value: 79.81%); assay type: functional
DU-145 [5] = assay: Induction of apoptosis in human DU145 cells assessed as late apoptotic cells level at 3 uM incubated for 48 hrs by Annexin V-FITC and propidium iodide staining based flow cytometry (reference value: 3.83%); assay type: functional
DU-145 [6] = assay: Reduction in mitochondrial membrane potential in human DU145 cells assessed as cell level at Q1-lower right quadrant at 1.5 uM incubated for 48 hrs by JC1 dye staining based flow cytometry (reference value: 3.1%); assay type: functional; parameters: scale not given: the % may be the effect or the level left; how it was run: as §1
HEK293 = assay: Cytotoxic activity against human HEK293 cells assessed as reduction in cell viability incubated for 48 hrs by MTT assay; assay type: cell-based; conditions: HEK293, 48 h
DU-145 [7] = assay: Induction of apoptosis in human DU145 cells assessed as necrotic cells level at 3 uM incubated for 48 hrs by Annexin V-FITC and propidium iodide staining based flow cytometry (reference value: 3.56%); assay type: functional
DU-145 [8] = assay: Reduction in mitochondrial membrane potential in human DU145 cells assessed as cell level at Q1-lower left quadrant at 3 uM incubated for 48 hrs by JC1 dye staining based flow cytometry (reference value: 0.1%); assay type: functional; parameters: scale not given: the % may be the effect or the level left; how it was run: as §1
DU-145 [9] = assay: Reduction in mitochondrial membrane potential in human DU145 cells assessed as cell level at Q1-upper right quadrant at 3 uM incubated for 48 hrs by JC1 dye staining based flow cytometry (reference value: 95.1%); assay type: functional; parameters: scale not given: the % may be the effect or the level left; how it was run: as §1
DU-145 [10] = assay: Induction of cell cycle arrest in human DU145 cells assessed as accumulation at G2/M phase at 1.5 uM incubated for 48 hrs by propidium iodide staining based flow cytometry (reference value: 6.51%); assay type: functional
DU-145 [11] = assay: Induction of apoptosis in human DU145 cells assessed as early apoptotic cells level at 1.5 uM incubated for 48 hrs by Annexin V-FITC and propidium iodide staining based flow cytometry (reference value: 4.73%); assay type: functional
DU-145 [12] = assay: Induction of cell cycle arrest in human DU145 cells assessed as accumulation at subG1 phase at 1.5 uM incubated for 48 hrs by propidium iodide staining based flow cytometry (reference value: 9.12%); assay type: functional
DU-145 [13] = assay: Induction of cell cycle arrest in human DU145 cells assessed as accumulation at G2/M phase at 3 uM incubated for 48 hrs by propidium iodide staining based flow cytometry (reference value: 6.51%); assay type: functional
DU-145 [14] = assay: Reduction in mitochondrial membrane potential in human DU145 cells assessed as cell level at Q1-upper left quadrant at 3 uM incubated for 48 hrs by JC1 dye staining based flow cytometry (reference value: 1.6%); assay type: functional; parameters: scale not given: the % may be the effect or the level left; how it was run: as §1
DU-145 [15] = assay: Induction of cell cycle arrest in human DU145 cells assessed as accumulation at G0/G1 phase at 3 uM incubated for 48 hrs by propidium iodide staining based flow cytometry (reference value: 79.81%); assay type: functional
DU-145 [16] = assay: Induction of cell cycle arrest in human DU145 cells assessed as accumulation at S phase at 1.5 uM incubated for 48 hrs by propidium iodide staining based flow cytometry (reference value: 1.74%); assay type: functional
HeLa = assay: Anticancer activity against human HeLa cells assessed as reduction in cell viability incubated for 48 hrs by MTT assay; assay type: functional, cell-based
DU-145 [17] = assay: Induction of apoptosis in human DU145 cells assessed as increase in caspase-3 levels level at 1.5 and 3 uM incubated for 48 hrs by ELISA method; assay type: functional
How it was run: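 Caspase-3 levels measured in DU-145 cells after 48 h treatment at 1.5 and 3 μM and expressed relative to untreated control. Data are mean ± SD of two experiments each run in triplicate; significance set at P < 0.005 versus control.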

DU-145 [18] = assay: Induction of apoptosis in human DU145 cells assessed as viable cells level at 1.5 uM incubated for 48 hrs by Annexin V-FITC and propidium iodide staining based flow cytometry (reference value: 87.88%); assay type: functional
DU-145 [19] = assay: Anticancer activity against human DU145 cells; assay type: functional, cell-based
DU-145 [20] = assay: Reduction in mitochondrial membrane potential in human DU145 cells assessed as cell level at Q1-upper right quadrant at 1.5 uM incubated for 48 hrs by JC1 dye staining based flow cytometry (reference value: 95.1%); assay type: functional; parameters: scale not given: the % may be the effect or the level left; how it was run: as §1
DU-145 [21] = assay: Induction of apoptosis in human DU145 cells assessed as necrotic cells level at 1.5 uM incubated for 48 hrs by Annexin V-FITC and propidium iodide staining based flow cytometry (reference value: 3.56%); assay type: functional
A549 = assay: Anticancer activity against human A549 cells assessed as reduction in cell viability incubated for 48 hrs by MTT assay; assay type: functional, cell-based; conditions: A549, 48 h
DU-145 [22] = assay: Anticancer activity against human DU145 cells assessed as reduction in cell viability incubated for 48 hrs by MTT assay; assay type: functional, cell-based; conditions: DU-145, 48 h
DU-145 [23] = assay: Reduction in mitochondrial membrane potential in human DU145 cells assessed as cell level at Q1-upper left quadrant at 1.5 uM incubated for 48 hrs by JC1 dye staining based flow cytometry (reference value: 1.6%); assay type: functional; parameters: scale not given: the % may be the effect or the level left; how it was run: as §1
DU-145 [24] = assay: Induction of apoptosis in human DU145 cells assessed as viable cells level at 3 uM incubated for 48 hrs by Annexin V-FITC and propidium iodide staining based flow cytometry (reference value: 87.88%); assay type: functional
DU-145 [25] = assay: Induction of apoptosis in human DU145 cells assessed as early apoptotic cells level at 3 uM incubated for 48 hrs by Annexin V-FITC and propidium iodide staining based flow cytometry (reference value: 4.73%); assay type: functional
DU-145 [26] = assay: Reduction in mitochondrial membrane potential in human DU145 cells assessed as cell level at Q1-lower left quadrant at 1.5 uM incubated for 48 hrs by JC1 dye staining based flow cytometry (reference value: 0.1%); assay type: functional; parameters: scale not given: the % may be the effect or the level left; how it was run: as §1
DU-145 [27] = assay: Induction of cell cycle arrest in human DU145 cells assessed as accumulation at subG1 phase at 3 uM incubated for 48 hrs by propidium iodide staining based flow cytometry (reference value: 9.12%); assay type: functional
DU-145 [28] = assay: Induction of apoptosis in human DU145 cells assessed as late apoptotic cells level at 1.5 uM incubated for 48 hrs by Annexin V-FITC and propidium iodide staining based flow cytometry (reference value: 3.83%); assay type: functional
MCF7 [29] = assay: Anticancer activity against human MCF7 cells assessed as reduction in cell viability incubated for 48 hrs by MTT assay; assay type: functional, cell-based; conditions: MCF7, 48 h
DU-145 [30] = assay: Reduction in mitochondrial membrane potential in human DU145 cells at 3 uM incubated for 48 hrs by JC1 dye staining based flow cytometry; assay type: functional, cell-based; how it was run: as §1
DU-145 [31] = assay: Reduction in mitochondrial membrane potential in human DU145 cells assessed as cell level at Q1-lower right quadrant at 3 uM incubated for 48 hrs by JC1 dye staining based flow cytometry (reference value: 3.1%); assay type: functional; parameters: scale not given: the % may be the effect or the level left; how it was run: as §1

Compound	GI50 (MCF7 [1]) [µM]	Activity (DU-145 [2]) [%]	Activity (DU-145 [3])	IC50 (HT-29) [µM]	Activity (DU-145 [4]) [%]	Activity (DU-145 [5]) [%]	Activity (DU-145 [6]) [%]	IC50 (HEK293) [µM]	Activity (DU-145 [7]) [%]	Activity (DU-145 [8]) [%]	Activity (DU-145 [10]) [%]	Activity (DU-145 [11]) [%]	Activity (DU-145 [12]) [%]	Activity (DU-145 [16]) [%]	Activity (DU-145 [18]) [%]	Activity (DU-145 [20]) [%]	Activity (DU-145 [21]) [%]	Activity (DU-145 [23]) [%]	Activity (DU-145 [26]) [%]	Activity (DU-145 [28]) [%]	also measured
CC(=O)N1C(=O)[C@]2(Sc3ncccc3C(=O)N2c2ccccc2)c2cc(Br)ccc21	2.13	–	–	–	–	–	–	–	–	–	–	–	–	–	–	–	–	–	–	–	–
CN1O[C@@]2(C[C@@H]1c1ccccc1)C(=O)Nc1ccccc12	2.6	–	–	–	–	–	–	–	–	–	–	–	–	–	–	–	–	–	–	–	–
CCOC(=O)[C@H]1[C@H](C(=O)c2ccccc2)C12C(=O)Nc1ccccc12 (relative stereo)	–	70.57	Active	3.89	2.11	10.12	6.6	64.6	10.74	1.6	2.27	56.01	7.77	16.58	4.19	89.7	0.62	2.9	0.8	78.52	Activity (DU-145 [9]): 85.1%; Activity (DU-145 [13]): 8.93%; Activity (DU-145 [14]): 2.2%; Activity (DU-145 [15]): 4.03%; IC50 (HeLa): 7.5 µM; fold change (FC) (DU-145 [17]): 2; IC50 (DU-145 [19]): 2.08 µM; IC50 (A549): 5.12 µM; IC50 (DU-145 [22]): 2.08 µM; Activity (DU-145 [24]): 17.66%; Activity (DU-145 [25]): 22.15%; Activity (DU-145 [27]): 84.93%; IC50 (MCF7 [29]): 3.98 µM; Activity (DU-145 [30]): Active; Activity (DU-145 [31]): 11.1%
CCOC(=O)[C@H]1[C@H](C(=O)c2ccc(C)cc2)C12C(=O)Nc1ccc(Br)cc12 (relative stereo)	–	64.01	Active	1.87	1.35	18.78	7.5	79.4	11.5	1.8	2.1	57.28	8.8	26.17	2.74	88.1	3.41	3.1	1.1	66.31	Activity (DU-145 [9]): 84.1%; Activity (DU-145 [13]): 3.16%; Activity (DU-145 [14]): 2.1%; Activity (DU-145 [15]): 3.4%; IC50 (HeLa): 16.1 µM; fold change (FC) (DU-145 [17]): 2; IC50 (A549): 4.56 µM; IC50 (DU-145 [22]): 1.86 µM; Activity (DU-145 [24]): 17%; Activity (DU-145 [25]): 22.98%; Activity (DU-145 [27]): 85.57%; IC50 (MCF7 [29]): 3.63 µM; Activity (DU-145 [30]): Active; Activity (DU-145 [31]): 12%
COC(=O)Nc1nc2cc(C(=O)c3cccs3)ccc2[nH]1 [NOCODAZOLE]	–	–	Active	–	57.63	–	8.3	–	–	–	26.59	9.52	9.25	5.61	81.21	87.5	3.92	2.8	1.4	5.35	–
